The source made the active and inactive calls. The rule behind the calls is not given here.
Columns and labels:
[1] = biological target: Nucleotide-binding oligomerization domain-containing protein 2 (Homo sapiens) (UniProt Q9HC29); test: Agonist activity at human NOD2 receptor expressed in mouse Raw-Blue reporter cells at 10 uM after 48 hrs by SEAP reporter gene assay; type: cell-based
Method in brief: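 RAW 264.7-derived RAW-Blue cells carrying an NF-κB/AP-1-inducible SEAP reporter, exposed to compounds at 10 μM for 48 h. Colorimetric SEAP read-out at 650 nm. MDP serves as positive control. ANOVA with Dunnett's test versus untreated cells and versus MDP.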

[2] = tested on: Oryctolagus cuniculus; test: Toxicity in New Zealand albino rabbit assessed as weight loss at 100 nmol/kg, sc using liposomal formulation measured up to 2 months post dose; type: organism-based; settings: in vivo
[3] = tested on: Oryctolagus cuniculus; test: Toxicity in Chinchilla rabbit assessed as weight loss at 100 nmol/kg, iv using micellar formulation measured up to 2 months post dose; type: organism-based; settings: in vivo
[4] = tested on: Oryctolagus cuniculus; test: Toxicity in Chinchilla rabbit assessed as skin irritation at 100 nmol/kg, iv using micellar formulation measured up to 2 months post dose; type: organism-based; settings: in vivo
[5] = biological target: Nucleotide-binding oligomerization domain-containing protein 2 (Homo sapiens) (UniProt Q9HC29); test: Agonist activity at human NOD2 receptor expressed in mouse Raw-Blue reporter cells at 10 uM after 24 hrs in presence of GSK717 by SEAP reporter gene assay
[6] = biological target: T1, Nucleotide-binding oligomerization domain-containing protein 1 (Homo sapiens) (UniProt Q9Y239); test: Agonist activity at human NOD1 receptor expressed in HEK-Blue reporter cells at 10 uM after 48 hrs by SEAP reporter gene assay; type: cell-based
T1 sequence (whole entry): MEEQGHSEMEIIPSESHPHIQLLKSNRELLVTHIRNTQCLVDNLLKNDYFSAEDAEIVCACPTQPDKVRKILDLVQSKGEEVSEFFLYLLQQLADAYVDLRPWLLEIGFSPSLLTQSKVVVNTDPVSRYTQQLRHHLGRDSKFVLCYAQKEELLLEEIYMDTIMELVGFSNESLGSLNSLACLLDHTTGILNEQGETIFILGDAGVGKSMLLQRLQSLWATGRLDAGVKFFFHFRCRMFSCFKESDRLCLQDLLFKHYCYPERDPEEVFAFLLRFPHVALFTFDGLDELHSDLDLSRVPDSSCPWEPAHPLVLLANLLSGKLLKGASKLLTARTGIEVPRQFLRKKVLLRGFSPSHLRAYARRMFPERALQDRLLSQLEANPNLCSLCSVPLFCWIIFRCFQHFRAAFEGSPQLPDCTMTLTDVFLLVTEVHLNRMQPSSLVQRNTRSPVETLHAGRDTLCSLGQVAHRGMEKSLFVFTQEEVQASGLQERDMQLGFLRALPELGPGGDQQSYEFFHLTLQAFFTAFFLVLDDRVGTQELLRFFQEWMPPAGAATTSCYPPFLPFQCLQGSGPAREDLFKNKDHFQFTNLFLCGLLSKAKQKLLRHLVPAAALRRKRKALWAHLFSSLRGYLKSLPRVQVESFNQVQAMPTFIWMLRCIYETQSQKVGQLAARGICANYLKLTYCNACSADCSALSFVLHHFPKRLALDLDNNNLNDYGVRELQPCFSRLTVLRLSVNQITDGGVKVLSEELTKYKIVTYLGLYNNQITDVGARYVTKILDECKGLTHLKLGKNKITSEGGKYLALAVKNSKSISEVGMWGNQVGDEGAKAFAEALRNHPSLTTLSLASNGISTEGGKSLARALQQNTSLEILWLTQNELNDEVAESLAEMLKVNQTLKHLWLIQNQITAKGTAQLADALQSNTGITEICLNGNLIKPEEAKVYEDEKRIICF
Method in brief: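 HEK293 cells cotransfected with human NOD1 and an NF-κB/AP-1-inducible SEAP reporter, exposed to compounds at 10 μM for 48 h. SEAP is read at 650 nm with QUANTI-Blue. Diaminopimelic acid derivatives serve as NOD1 positive controls. Dunnett's test is used versus untreated cells.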

[7] = tested on: Mus musculus; test: Immuno-stimulatory activity in ICR mouse assessed as induction of GM-progenitor cell proliferation in serum at […], sc using liposomal formulation measured after 6 hrs; type: functional, organism-based
Method in brief: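 Female ICR mice, 3 months old, four per group, given liposomal preparations sc at 100 nmol per dose in 200 μL. Serum collected 6 h later and added to cultured granulocyte–monocyte progenitors. GM-CFU colonies counted, with serum-free cells as baseline. Dunnett's test is used versus the infusion-solution control.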

[8] = tested on: Oryctolagus cuniculus; test: Toxicity in New Zealand albino rabbit assessed as behavioral changes at 100 nmol/kg, sc using liposomal formulation measured up to 2 months post dose; type: organism-based; settings: in vivo
[9] = tested on: Oryctolagus cuniculus; test: Pyrogenic activity in New Zealand albino rabbit assessed as change in maximum body temperature at 100 nmol/kg, sc using liposomal formulation measured at 30 mins time intervals for 9 to 24 hrs (reference value: 0.2 degC); type: toxicity, organism-based; settings: in vivo
Method in brief: (§1)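 Standard rabbit pyrogenicity test, three animals per group, iv or modified sc application of free (micellar) or liposomal formulations. Maximum temperature rise (+ΔTmax) summed per group; sum below 1.1 °C classed as nonpyrogenic. Temperature followed a further 24 h for delayed pyrogenicity.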

[10] = tested on: Oryctolagus cuniculus; test: Toxicity in New Zealand albino rabbit assessed as necrosis at site of application at 100 nmol/kg, sc using liposomal formulation measured up to 2 months post dose; type: organism-based; settings: in vivo
[11] = tested on: Oryctolagus cuniculus; test: Toxicity in Chinchilla rabbit assessed as behavioral changes at 100 nmol/kg, iv using micellar formulation measured up to 2 months post dose; type: organism-based; settings: in vivo
[12] = tested on: Oryctolagus cuniculus; test: Toxicity in New Zealand albino rabbit assessed as skin irritation at 100 nmol/kg, sc using liposomal formulation measured up to 2 months post dose; type: organism-based; settings: in vivo
[13] = tested on: Oryctolagus cuniculus; test: Toxicity in Chinchilla rabbit assessed as necrosis at site of application at 100 nmol/kg, iv using micellar formulation measured up to 2 months post dose; type: organism-based; settings: in vivo
[14] = biological target: Nucleotide-binding oligomerization domain-containing protein 2 (Homo sapiens) (UniProt Q9HC29); test: Agonist activity at human NOD2 receptor expressed in mouse Raw-Blue reporter cells at 10 uM after 48 hrs in presence of gefitinib by SEAP reporter gene assay; type: cell-based
[15] = biological target: NACHT, LRR and PYD domains-containing protein 3 (Homo sapiens, UniProt Q96P20); test: Agonist activity at NLRP3 in human […] cells assessed as induction of LPS-induced IL-1beta secretion by HEK-Blue reporter cell based assay
Method in brief: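 THP1-Null cells stimulated with compounds; mature IL-1β released is detected with HEK-Blue IL-1β cells through SEAP reporter activity in the supernatant, read colorimetrically with QUANTI-Blue. ATP serves as positive standard. Untreated HEK-Blue IL-1β cells serve as negative control; comparison by ANOVA with Dunnett's test.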

[16] = tested on: Oryctolagus cuniculus; test: Pyrogenic activity in Chinchilla rabbit assessed as change in maximum body temperature at 100 nmol/kg, iv using micellar foemulation measured at 30 mins time intervals; type: toxicity, organism-based; settings: in vivo, 0.5 h; method in brief: as §1

Nucleotide-binding oligomerization domain-containing protein 2 (Homo sapiens), sequence (Q9HC29 whole entry, the tested form may be a part): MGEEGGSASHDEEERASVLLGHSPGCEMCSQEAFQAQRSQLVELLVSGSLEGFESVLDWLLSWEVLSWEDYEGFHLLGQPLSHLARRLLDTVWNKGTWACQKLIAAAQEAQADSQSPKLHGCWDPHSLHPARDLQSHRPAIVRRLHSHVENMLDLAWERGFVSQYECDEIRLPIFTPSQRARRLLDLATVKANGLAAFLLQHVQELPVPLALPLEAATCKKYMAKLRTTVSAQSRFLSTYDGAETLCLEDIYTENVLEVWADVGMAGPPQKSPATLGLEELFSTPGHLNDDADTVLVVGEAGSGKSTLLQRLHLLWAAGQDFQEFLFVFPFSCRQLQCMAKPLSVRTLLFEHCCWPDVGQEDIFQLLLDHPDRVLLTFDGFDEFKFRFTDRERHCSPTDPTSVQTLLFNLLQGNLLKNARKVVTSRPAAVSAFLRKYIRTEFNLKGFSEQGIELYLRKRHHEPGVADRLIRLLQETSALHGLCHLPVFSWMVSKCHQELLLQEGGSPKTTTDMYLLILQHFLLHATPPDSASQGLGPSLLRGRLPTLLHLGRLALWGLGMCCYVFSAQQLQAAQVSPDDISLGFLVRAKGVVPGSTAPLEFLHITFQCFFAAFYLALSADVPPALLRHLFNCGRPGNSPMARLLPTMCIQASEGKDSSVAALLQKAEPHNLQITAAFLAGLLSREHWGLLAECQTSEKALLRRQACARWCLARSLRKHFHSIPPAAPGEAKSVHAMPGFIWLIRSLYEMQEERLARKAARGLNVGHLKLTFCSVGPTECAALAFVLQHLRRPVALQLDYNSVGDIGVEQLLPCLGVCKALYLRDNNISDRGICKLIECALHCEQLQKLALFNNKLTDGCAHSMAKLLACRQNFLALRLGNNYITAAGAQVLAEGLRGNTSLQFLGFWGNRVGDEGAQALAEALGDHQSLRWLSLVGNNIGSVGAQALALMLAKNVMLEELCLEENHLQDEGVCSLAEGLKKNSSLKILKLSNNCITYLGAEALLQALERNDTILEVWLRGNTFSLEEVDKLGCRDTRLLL
NACHT, LRR and PYD domains-containing protein 3, sequence (Q96P20 whole entry, the tested form may be a part): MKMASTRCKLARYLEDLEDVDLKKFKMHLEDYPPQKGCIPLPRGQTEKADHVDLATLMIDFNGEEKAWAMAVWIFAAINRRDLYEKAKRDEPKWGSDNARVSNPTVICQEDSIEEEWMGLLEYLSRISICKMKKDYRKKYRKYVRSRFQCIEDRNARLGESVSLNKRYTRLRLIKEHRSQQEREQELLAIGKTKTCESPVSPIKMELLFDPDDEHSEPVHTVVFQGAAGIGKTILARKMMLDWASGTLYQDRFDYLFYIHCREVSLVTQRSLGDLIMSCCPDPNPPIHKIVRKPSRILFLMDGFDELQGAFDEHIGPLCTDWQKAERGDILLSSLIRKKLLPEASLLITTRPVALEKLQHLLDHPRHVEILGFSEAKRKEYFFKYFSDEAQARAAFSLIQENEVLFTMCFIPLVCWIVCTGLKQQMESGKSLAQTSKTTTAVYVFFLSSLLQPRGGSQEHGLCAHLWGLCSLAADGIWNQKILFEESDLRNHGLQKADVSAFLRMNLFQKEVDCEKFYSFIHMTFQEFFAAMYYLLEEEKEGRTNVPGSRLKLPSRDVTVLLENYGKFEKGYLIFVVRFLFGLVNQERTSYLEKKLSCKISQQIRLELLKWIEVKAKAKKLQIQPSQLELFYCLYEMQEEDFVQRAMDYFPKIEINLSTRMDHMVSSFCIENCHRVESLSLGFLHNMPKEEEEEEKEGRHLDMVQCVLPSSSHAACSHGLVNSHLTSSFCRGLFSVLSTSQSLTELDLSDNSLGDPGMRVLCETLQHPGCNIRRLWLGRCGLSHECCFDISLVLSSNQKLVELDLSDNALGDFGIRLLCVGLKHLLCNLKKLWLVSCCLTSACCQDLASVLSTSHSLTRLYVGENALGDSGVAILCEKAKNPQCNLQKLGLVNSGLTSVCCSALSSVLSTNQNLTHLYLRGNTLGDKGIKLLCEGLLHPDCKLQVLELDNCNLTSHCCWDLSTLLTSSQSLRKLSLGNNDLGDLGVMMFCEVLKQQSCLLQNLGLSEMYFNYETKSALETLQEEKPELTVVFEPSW

Row | Activity [1] | Activity [5] | Activity [6] | Activity [14] | Activity [15] | Compound | Activity [2] | Activity [3] | Activity [4] | Activity [7] | Activity [8] | deltaT [9] [°C] | Activity [10] | Activity [11] | Activity [12] | Activity [13] | deltaT [16] [°C]
1 | Active | inactive | inactive | inactive | Active | CCCCCCCCCCCCCCCCCC(=O)NCCCC[C@H](NC(=O)CC[C@@H](NC(=O)[C@H](CC)NC(=O)CO[C@H]1[C@H](O[C@@H]2O[C@H](CO)[C@@H](O)[C@H](O)[C@H]2NC(C)=O)[C@@H](CO)OC(O)[C@@H]1NC(C)=O)C(N)=O)C(=O)O (some centres not stated) | Non-Toxic | Non-Toxic | Non-Toxic | Active | Non-Toxic | 0.4 | Non-Toxic | Non-Toxic | Non-Toxic | Non-Toxic | 0.5
2 | Active | inactive | inactive | inactive | Active | CCCCCCCCCCCCCCCCCC(=O)N[C@H]1[C@H](O[C@H]2[C@H](OCC(=O)N[C@@H](CC)C(=O)N[C@H](CCC(=O)O)C(N)=O)[C@@H](NC(C)=O)C(O)O[C@@H]2CO)O[C@H](CO)[C@@H](O)[C@@H]1O (some centres not stated) | Non-Toxic | Non-Toxic | Non-Toxic | Active | Non-Toxic | 0.4 | Non-Toxic | Non-Toxic | Non-Toxic | Non-Toxic | 0.5
3 | Active | inactive | inactive | inactive | Active | CCCCCCCCCCCCCCC(CCCCCCCCCCCCCC)C(=O)NCCCC[C@H](NC(=O)CC[C@@H](NC(=O)[C@H](CC)NC(=O)CO[C@H]1[C@H](O[C@@H]2O[C@H](CO)[C@@H](O)[C@H](O)[C@H]2NC(C)=O)[C@@H](CO)OC(O)[C@@H]1NC(C)=O)C(N)=O)C(=O)O (some centres not stated) | Non-Toxic | Non-Toxic | Non-Toxic | Active | Non-Toxic | 0.5 | Non-Toxic | Non-Toxic | Non-Toxic | Non-Toxic | 0.4
4 | Active | inactive | inactive | inactive | Active | CCCCCCCCCCCCCCC(CCCCCCCCCCCCCC)C(=O)OC[C@H]1OC(O)[C@H](NC(C)=O)[C@@H](OCC(=O)N[C@@H](CC)C(=O)N[C@H](CCC(=O)O)C(N)=O)[C@@H]1O (some centres not stated) | Non-Toxic | Non-Toxic | Non-Toxic | Active | Non-Toxic | 0.5 | Non-Toxic | Non-Toxic | Non-Toxic | Non-Toxic | 0.6

More lines, now with the values behind:

Row | Compound | Activity [1] | Activity [5] | Activity [6] | Activity [14] | Activity [15] | Activity [2] | Activity [3] | Activity [4] | Activity [7] | Activity [8] | deltaT [9] [°C] | Activity [10] | Activity [11] | Activity [12] | Activity [13] | deltaT [16] [°C]
5 | C[C@H](N)C(=O)N[C@H](CCC(=O)NC12CC3CC(CC(C3)C1)C2)C(N)=O | inactive |  |  |  |  |  |  |  |  |  |  |  |  |  |  | 
6 | CCCCCCCCCCCCCCCCCC(=O)OC[C@H]1OC(O)[C@H](NC(C)=O)[C@@H](OCC(=O)N[C@@H](CC)C(=O)N[C@H](CCC(=O)O)C(N)=O)[C@@H]1O (some centres not stated) | Active | inactive | inactive | inactive | Active | Non-Toxic | Non-Toxic | Non-Toxic | Active | Non-Toxic | 0.6 | Non-Toxic | Non-Toxic | Non-Toxic | Non-Toxic | 0.6
7 | Nc1ncnc2c1ncn2[C@@H]1O[C@H](COP(=O)(O)OP(=O)(O)OP(=O)(O)O)[C@@H](O)[C@H]1O [ADENOSINE TRIPHOSPHATE] |  |  |  |  | Active |  |  |  |  |  |  |  |  |  |  | 
8 | C[C@H](NC(=O)[C@@H](C)O[C@H]1[C@H](O)[C@@H](CO)OC(O)[C@@H]1NC(=O)CO)C(=O)N[C@H](CCC(=O)O)C(N)=O (some centres not stated) | Active |  |  |  |  |  |  |  |  |  |  |  |  |  |  | 
9 | CCCCCCCCCCCCCCCCCC(=O)NCCCC[C@H](NC(=O)CC[C@@H](NC(=O)[C@H](CC)NC(=O)CO[C@H]1[C@H](O)[C@@H](CO)OC(O)[C@@H]1NC(C)=O)C(N)=O)C(=O)O (some centres not stated) | Active | inactive | inactive | inactive | Active | Non-Toxic | Non-Toxic | Non-Toxic | Active | Non-Toxic | 0.5 | Non-Toxic | Non-Toxic | Non-Toxic | Non-Toxic | 0.4
10 | CCCCCCCCCCCCCCCCCC(=O)OC[C@H]1OC(O)[C@H](NC(C)=O)[C@@H](O[C@H](C)C(=O)N[C@@H](C)C(=O)N[C@H](CCC(=O)O)C(N)=O)[C@@H]1O (some centres not stated) | Active | inactive |  | inactive |  |  |  |  |  |  |  |  |  |  |  | 

From ChEMBL document CHEMBL4024746, “Nonpyrogenic Molecular Adjuvants Based on norAbu-Muramyldipeptide and norAbu-Glucosaminyl Muramyldipeptide: Synthesis, Molecular Mechanisms of Action, and Biological Activities in Vitro and in Vivo” (J Med Chem, 2017)
